Experimental data as given in ChEMBL document CHEMBL1926614, “Substituted thiazoles V. synthesis and antitumor activity of novel thiazolo[2,3-b]quinazoline and pyrido[4,3-d]thiazolo[3,2-a]pyrimidine analogues” (2012).

Experiments:
Format in all cases: functional
SK-MEL-2 = assay: Growth inhibition of human SK-MEL-2 cells at 10 uM after 48 hrs by coulter counting; conditions: SK-MEL-2, 48 h, read-out: GI
Outline: (§1)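 Single-dose primary screen across the full NCI 60-cell-line panel. Stocks were made in DMSO and diluted in PBS to a final DMSO below 1%. Cultures at 6 × 10⁴ cells/ml were run in duplicate wells alongside PBS/DMSO vehicle controls at 37 °C in humidified 5% CO₂. Data were expressed as percent growth of treated cells.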

M14 = assay: Growth inhibition of human M14 cells at 10 uM after 48 hrs by coulter counting; conditions: M14, 48 h, read-out: GI; outline: as §1
HCT-15 = assay: Growth inhibition of human HCT15 cells at 10 uM after 48 hrs by coulter counting; conditions: HCT-15, 48 h, read-out: GI; outline: as §1
NCI-H23 = assay: Growth inhibition of human NCI-H23 cells at 10 uM after 48 hrs by coulter counting; conditions: NCI-H23, 48 h, read-out: GI; outline: as §1
DU-145 = assay: Growth inhibition of human DU145 cells at 10 uM after 48 hrs by coulter counting; conditions: DU-145, 48 h, read-out: GI; outline: as §1
ACHN = assay: Growth inhibition of human ACHN cells at 10 uM after 48 hrs by coulter counting; conditions: read-out: GI; outline: as §1
NCI/ADR-RES = assay: Growth inhibition of human NCI/ADR-RES cells at 10 uM after 48 hrs by coulter counting; conditions: read-out: GI; outline: as §1
NCI-H226 = assay: Growth inhibition of human NCI-H226 cells at 10 uM after 48 hrs by coulter counting; conditions: NCI-H226, 48 h, read-out: GI; outline: as §1
U-251 = assay: Growth inhibition of human U251 cells at 10 uM after 48 hrs by coulter counting; conditions: U-251, 48 h, read-out: GI
Outline: (§2)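 Single-dose screen in the NCI 60 human tumor cell line panel (nine subpanels). Compounds dissolved in DMSO and diluted in phosphate buffered saline, keeping final DMSO below 1%. Added in duplicate wells to cells at 6 × 10⁴ cells/ml. Controls held PBS and DMSO at matching dilutions. Incubated at 37 °C, humidified, 5% CO₂. Reported as percent growth of treated cells.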

SK-MEL-28 = assay: Growth inhibition of human SK-MEL-28 cells at 10 uM after 48 hrs by coulter counting; conditions: SK-MEL-28, 48 h, read-out: GI; outline: as §1
SNB-75 = assay: Growth inhibition of human SNB75 cells at 10 uM after 48 hrs by coulter counting; conditions: SNB-75, 48 h, read-out: GI; outline: as §1
UACC-257 = assay: Growth inhibition of human UACC257 cells at 10 uM after 48 hrs by coulter counting; conditions: UACC-257, 48 h, read-out: GI; outline: as §2
CAKI-1 = assay: Growth inhibition of human Caki1 cells at 10 uM after 48 hrs by coulter counting; conditions: CAKI-1, 48 h, read-out: GI; outline: as §1
HCT-116 = assay: Growth inhibition of human HCT116 cells at 10 uM after 48 hrs by coulter counting; conditions: HCT-116, 48 h, read-out: GI; outline: as §1
HL-60(TB) = assay: Growth inhibition of human HL-60(TB) cells at 10 uM after 48 hrs by coulter counting; conditions: HL-60, 48 h, read-out: GI
Outline: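 Test compound was dissolved in DMSO and diluted in phosphate-buffered saline to a final DMSO level below 1%. Dilutions were plated in duplicate with cell culture at 6 × 10⁴ cells/ml. Vehicle controls held PBS and DMSO at matching dilutions. Incubation was at 37 °C, humidified, under 5% CO₂. Data were reported as percent growth of treated cells.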

MOLT-4 = assay: Growth inhibition of human MOLT4 cells at 10 uM after 48 hrs by coulter counting; conditions: MOLT-4, 48 h, read-out: GI; outline: as §1
T47D = assay: Growth inhibition of human T47D cells at 10 uM after 48 hrs by coulter counting; conditions: read-out: GI; outline: as §2
MCF7 = assay: Growth inhibition of human MCF7 cells at 10 uM after 48 hrs by coulter counting; conditions: MCF7, 48 h, read-out: GI; outline: as §1
OVCAR-8 = assay: Growth inhibition of human OVCAR8 cells at 10 uM after 48 hrs by coulter counting; conditions: OVCAR-8, 48 h, read-out: GI; outline: as §1
MDA-MB-435 = assay: Growth inhibition of human MDA-MB-435 cells at 10 uM after 48 hrs by coulter counting; conditions: MDA-MB-435, 48 h, read-out: GI; outline: as §1
SK-MEL-5 = assay: Growth inhibition of human SK-MEL-5 cells at 10 uM after 48 hrs by coulter counting; conditions: SK-MEL-5, 48 h, read-out: GI; outline: as §1
UO-31 = assay: Growth inhibition of human UO31 cells at 10 uM after 48 hrs by coulter counting; conditions: UO-31, 48 h, read-out: GI; outline: as §2
SNB-19 = assay: Growth inhibition of human SNB19 cells at 10 uM after 48 hrs by coulter counting; conditions: SNB-19, 48 h, read-out: GI; outline: as §1
[1] = Growth inhibition of human NCI-322M cells at 10 uM after 48 hrs by coulter counting; conditions: read-out: GI; outline: as §1
RPMI-8226 = assay: Growth inhibition of human RPMI8226 cells at 10 uM after 48 hrs by coulter counting; conditions: RPMI-8226, 48 h, read-out: GI; outline: as §1
HT-29 = assay: Growth inhibition of human HT-29 cells at 10 uM after 48 hrs by coulter counting; conditions: HT-29, 48 h, read-out: GI; outline: as §1
SF-295 = assay: Growth inhibition of human SF295 cells at 10 uM after 48 hrs by coulter counting; conditions: SF-295, 48 h, read-out: GI; outline: as §1
EKVX = assay: Growth inhibition of human EKVX cells at 10 uM after 48 hrs by coulter counting; conditions: read-out: GI; outline: as §1
TK-10 = assay: Growth inhibition of human TK10 cells at 10 uM after 48 hrs by coulter counting; conditions: TK-10, 48 h, read-out: GI; outline: as §2
CCRF-CEM = assay: Growth inhibition of human CCRF-CEM cells at 10 uM after 48 hrs by coulter counting; conditions: read-out: GI; outline: as §1
NCI-H460 = assay: Growth inhibition of human NCI-H460 cells at 10 uM after 48 hrs by coulter counting; conditions: NCI-H460, 48 h, read-out: GI; outline: as §1
SF-268 = assay: Growth inhibition of human SF268 cells at 10 uM after 48 hrs by coulter counting; conditions: SF-268, 48 h, read-out: GI; outline: as §1
A549 = assay: Growth inhibition of human A549 cells at 10 uM after 48 hrs by coulter counting; conditions: A549, 48 h, read-out: GI; outline: as §1
K562 = assay: Growth inhibition of human K562 cells at 10 uM after 48 hrs by coulter counting; conditions: K562, 48 h, read-out: GI; outline: as §1
A498 = assay: Growth inhibition of human A498 cells at 10 uM after 48 hrs by coulter counting; conditions: A498, 48 h, read-out: GI; outline: as §1
NCI-H522 = assay: Growth inhibition of human NCI-H522 cells at 10 uM after 48 hrs by coulter counting; conditions: NCI-H522, 48 h, read-out: GI; outline: as §1
HOP-62 = assay: Growth inhibition of human HOP62 cells at 10 uM after 48 hrs by coulter counting; conditions: HOP-62, 48 h, read-out: GI; outline: as §1
UACC-62 = assay: Growth inhibition of human UACC62 cells at 10 uM after 48 hrs by coulter counting; conditions: UACC-62, 48 h, read-out: GI; outline: as §2
KM12 = assay: Growth inhibition of human KM12 cells at 10 uM after 48 hrs by coulter counting; conditions: KM12, 48 h, read-out: GI; outline: as §1
LOX IMVI = assay: Growth inhibition of human LOXIMVI cells at 10 uM after 48 hrs by coulter counting; conditions: read-out: GI; outline: as §1
786-0 = assay: Growth inhibition of human 786-0 cells at 10 uM after 48 hrs by coulter counting; conditions: 786-0, 48 h, read-out: GI; outline: as §1
BT-549 = assay: Growth inhibition of human BT549 cells at 10 uM after 48 hrs by coulter counting; conditions: BT-549, 48 h, read-out: GI; outline: as §1
SN12C = assay: Growth inhibition of human SN12C cells at 10 uM after 48 hrs by coulter counting; conditions: read-out: GI; outline: as §1

Structure (SMILES): CCN1CC2=C(N=C3SC=CN3C2c2cccs2)/C(=C/c2cccs2)C1 (stereo not drawn)
- inhibition of growth at 10 µM (SK-MEL-2): > 10%
- inhibition of growth at 10 µM (M14): > 10%
- inhibition of growth at 10 µM (HCT-15): > 10%
- inhibition of growth at 10 µM (NCI-H23): > 10%
- inhibition of growth at 10 µM (DU-145): > 10%
- inhibition of growth at 10 µM (ACHN): > 10%
- inhibition of growth at 10 µM (NCI/ADR-RES): > 10%
- inhibition of growth at 10 µM (NCI-H226): > 10%
- inhibition of growth at 10 µM (U-251): > 10%
- inhibition of growth at 10 µM (SK-MEL-28): > 10%
- inhibition of growth at 10 µM (SNB-75): 14.2%
- inhibition of growth at 10 µM (UACC-257): > 10%
- inhibition of growth at 10 µM (CAKI-1): > 10%
- inhibition of growth at 10 µM (HCT-116): > 10%
- inhibition of growth at 10 µM (HL-60(TB)): > 10%
- inhibition of growth at 10 µM (MOLT-4): > 10%
- inhibition of growth at 10 µM (T47D): 11.4%
- inhibition of growth at 10 µM (MCF7): > 10%
- inhibition of growth at 10 µM (OVCAR-8): > 10%
- inhibition of growth at 10 µM (MDA-MB-435): > 10%
- inhibition of growth at 10 µM (SK-MEL-5): > 10%
- inhibition of growth at 10 µM (UO-31): 26.2%
- inhibition of growth at 10 µM (SNB-19): > 10%
- inhibition of growth at 10 µM [1]: > 10%
- inhibition of growth at 10 µM (RPMI-8226): > 10%
- inhibition of growth at 10 µM (HT-29): > 10%
- inhibition of growth at 10 µM (SF-295): > 10%
- inhibition of growth at 10 µM (EKVX): > 10%
- inhibition of growth at 10 µM (TK-10): > 10%
- inhibition of growth at 10 µM (CCRF-CEM): > 10%
- inhibition of growth at 10 µM (NCI-H460): > 10%
- inhibition of growth at 10 µM (SF-268): > 10%
- inhibition of growth at 10 µM (A549): > 10%
- inhibition of growth at 10 µM (K562): > 10%
- inhibition of growth at 10 µM (A498): 21.6%
- inhibition of growth at 10 µM (NCI-H522): > 10%
- inhibition of growth at 10 µM (HOP-62): > 10%
- inhibition of growth at 10 µM (UACC-62): > 10%
- inhibition of growth at 10 µM (KM12): > 10%
- inhibition of growth at 10 µM (LOX IMVI): > 10%
- inhibition of growth at 10 µM (786-0): > 10%
- inhibition of growth at 10 µM (BT-549): > 10%
- inhibition of growth at 10 µM (SN12C): > 10%
